The source of these data is ChEMBL document CHEMBL3351265.

Active and inactive are the calls of the source. The calls are words filed in the database; no cut-off is given here.

Experiment [1] concerns DB. Put plainly: Reduction in SUZ12 protein expression in human DB cells at 10 uM after 72 hrs by Western blot analysis. The experiment is classed as functional, cell-based. A digest of the protocol:
(§1)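 DB (mutant EZH2) or Toledo (wild-type EZH2) DLBCL cells treated with compound for 72 h; lysed in RIPA buffer; 30 μg total protein resolved by SDS-PAGE, blotted to PVDF, probed for EZH2, EED, SUZ12 or H3K27me3 with HRP secondary and chemiluminescent detection; total histone H3 as loading control; 10 μM EPZ005687 as reference inhibitor.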
(Immunoblotting shows a protein as a band on a membrane.)

Experiment [2] has as its system DB. Nature of the experiment: Reduction in EED protein expression in human DB cells at 10 uM after 72 hrs by Western blot analysis. The experiment is classed as functional, cell-based. A digest of the protocol: as §1
The nature of experiment [3]: Reduction in SUZ12 protein expression in human Toledo cells at 10 uM after 72 hrs by Western blot analysis. It is filed as functional, cell-based. A digest of the protocol: as §1
Experiment [4] in a line: Reduction in EED protein expression in human Toledo cells at 10 uM after 72 hrs by Western blot analysis. It is filed as functional, cell-based. A digest of the protocol:
as §1

Experiment [5] in a line: Reduction in EZH2 protein expression in human Toledo cells at 10 uM after 72 hrs by Western blot analysis. The experiment is classed as functional, cell-based. A digest of the protocol:
as §1

For experiment [6], the system named is DB. Put plainly: Reduction in EZH2 protein expression in human DB cells at 10 uM after 72 hrs by Western blot analysis. It is filed as functional, cell-based. A digest of the protocol: as §1
Experiment [7] deals with DB. Nature of the experiment: Reduction in EED protein expression in human DB cells at 7.5 to 30 uM after 72 hrs by Western blot analysis. The experiment is classed as functional, cell-based. A digest of the protocol:
as §1

Experiment [8] can be described thus: Reduction in EED protein expression in human Toledo cells at 2 to 8 uM after 72 hrs by Western blot analysis. It is filed as functional, cell-based. A digest of the protocol: as §1
The nature of experiment [9]: Reduction in EZH2 protein expression in human Toledo cells at 2 to 8 uM after 72 hrs by Western blot analysis. It is filed as functional, cell-based. A digest of the protocol:
as §1

The nature of experiment [10]: Reduction in SUZ12 protein expression in human Toledo cells at 2 to 8 uM after 72 hrs by Western blot analysis. It is filed as functional, cell-based. A digest of the protocol: as §1
The test system of experiment [11] is DB. Nature of the experiment: Reduction in SUZ12 protein expression in human DB cells at 7.5 to 30 uM after 72 hrs by Western blot analysis. The experiment is classed as functional, cell-based. A digest of the protocol: as §1
The test system of experiment [12] is DB. Put plainly: Reduction in EZH2 protein expression in human DB cells at 7.5 to 30 uM after 72 hrs by Western blot analysis. The experiment is classed as functional, cell-based. A digest of the protocol:
as §1

Experiment [13] concerns SU-DHL-6. Nature of the experiment: Antiproliferative activity against human SU-DHL6 cells after 7 days by CCK8 assay. A general note: Tetrazolium assays rely on reduction of a dye to a coloured formazan, in cell work by metabolically active cells.
Experiment [14] deals with DB. Nature of the experiment: Reduction in EZH2 protein expression in human DB cells after 72 hrs by Western blot analysis. It is filed as functional, cell-based. A digest of the protocol:
as §1

Experiment [15] can be described thus: Reduction in EZH2 protein expression in human Toledo cells after 72 hrs by Western blot analysis. The experiment is classed as functional, cell-based. A digest of the protocol: as §1
Experiment [16] concerns Pfeiffer. Nature of the experiment: Antiproliferative activity against human Pfeiffer cells at 5 uM after 7 days by CCK-8 assay in presence of 5 uM EPZ005687. The experiment is classed as functional, cell-based.
Experiment [17] deals with SUD4. Nature of the experiment: Antiproliferative activity against human SU-DHL4 cells after 7 days by CCK-8 assay. It is filed as functional, cell-based. A digest of the protocol:
(§2)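 DLBCL lines from ATCC grown in RPMI 1640 with 10% FBS and Pen/Strep; 1−2 × 10^4 cells per well seeded in serum-containing medium with compound, triplicate cultures; 7 days incubation; viability by CCK-8 absorbance at 450 nm (600 nm reference), expressed as percentage of absorbance relative to control cells.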

In experiment [18] the test system is Polycomb protein EED (Homo sapiens), O75530 [L123E]. To be noted: 200 uM.
A short description of experiment [19]: Reduction in EED protein expression in human Toledo cells after 72 hrs by Western blot analysis. It is filed as functional, cell-based. A digest of the protocol:
as §1

Experiment [20] concerns DB. Put plainly: Antiproliferative activity against human DB cells after 72 h by flow cytometry in presence of EPZ005687. (Flow cytometry measures light scatter and fluorescence of single cells or particles in a stream.)
The subject of experiment [21] is Polycomb protein EED (Homo sapiens), O75530 [L353A]. The note with it: 200 uM.
Experiment [22] addresses Polycomb protein EED (Homo sapiens) (UniProt O75530).
Experiment [23] deals with SUD4. Put plainly: Antiproliferative activity against human SU-DHL4 cells at 5 uM after 7 days by CCK-8 assay in presence of 5 uM EPZ005687. The experiment is classed as functional, cell-based.
The test system of experiment [24] is Pfeiffer. Put plainly: Antiproliferative activity against human Pfeiffer cells after 7 days by CCK-8 assay. The experiment is classed as functional, cell-based. A digest of the protocol:
as §2

In experiment [25] the test system is Pfeiffer. Put plainly: Antiproliferative activity against human Pfeiffer cells after 7 days by CCK8 assay.
The subject of experiment [26] is DB. Nature of the experiment: Reduction in SUZ12 protein expression in human DB cells after 72 hrs by Western blot analysis. It is filed as functional, cell-based. A digest of the protocol:
as §1

The subject of experiment [27] is DB. Nature of the experiment: Reduction in EED protein expression in human DB cells after 72 hrs by Western blot analysis. The experiment is classed as functional, cell-based. A digest of the protocol:
as §1

The target of experiment [28] is Polycomb protein EED (Homo sapiens) (UniProt O75530). The source holds these as a separate data set.
For experiment [29], the system named is SU-DHL-6. Nature of the experiment: Antiproliferative activity against human SU-DHL6 cells at 5 uM after 7 days by CCK-8 assay in presence of 5 uM EPZ005687. The experiment is classed as functional, cell-based.
Experiment [30] relates to Polycomb protein EED (Homo sapiens), O75530 [V112E]. The note with it: 200 uM.
Experiment [31] relates to Polycomb protein EED (Homo sapiens), O75530 [L246E]. The note with it: 200 uM.
The subject of experiment [32] is DB. Nature of the experiment: Antiproliferative activity against human DB cells after 7 days by CCK-8 assay. The experiment is classed as functional, cell-based. A digest of the protocol:
as §2

Experiment [33] has as its system Toledo. Put plainly: Antiproliferative activity against human Toledo cells after 7 days by CCK-8 assay. The experiment is classed as functional, cell-based. A digest of the protocol: as §2
For experiment [34], the system named is Toledo. Put plainly: Antiproliferative activity against human Toledo cells at 5 uM after 72 hrs by flow cytometry in presence of 5 uM EPZ005687.
For experiment [35], the system named is Polycomb protein EED (Homo sapiens), O75530 [F356Y]. The note with it: 200 uM.
The subject of experiment [36] is DB. Put plainly: Antiproliferative activity against shRNA-treated human DB cells at 2.5 to 15 uM after 3 days by Alamar blue assay. It is filed as functional, cell-based. A digest of the protocol: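 DB cells transduced with lentiviral pSICOR shRNA (mock, shEED or shEZH2); 5000 cells per well in serum-containing medium with compound, triplicate cultures; 3 days incubation; alamar blue added, plates incubated at 37 °C and read at 560 nm.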

Experiment [37] has as its target Polycomb protein EED (Homo sapiens) (UniProt O75530). The source holds these as a separate data set.
The test system of experiment [38] is Polycomb protein EED (Homo sapiens), O75530 [L315D]. The note with it: 200 uM.
The target of experiment [39] is Polycomb protein EED (Homo sapiens) (UniProt O75530). This is another data set of the same source.
The nature of experiment [40]: Reduction in SUZ12 protein expression in human Toledo cells after 72 hrs by Western blot analysis. The experiment is classed as functional, cell-based. A digest of the protocol: as §1
For experiment [41], the system named is Toledo. Nature of the experiment: Antiproliferative activity against human Toledo cells by flow cytometry.
Experiment [42] deals with SUD4. Put plainly: Antiproliferative activity against human SU-DHL4 cells after 7 days by CCK8 assay.
In experiment [43] the test system is DB. Put plainly: Antiproliferative activity against human DB cells at 5 uM after 72 hrs by flow cytometry in presence of 5 uM EPZ005687.
Experiment [44] has as its target Polycomb protein EED (Homo sapiens) (UniProt O75530). This is another data set of the same source.
The subject of experiment [45] is SU-DHL-6. Nature of the experiment: Antiproliferative activity against human SU-DHL6 cells after 7 days by CCK-8 assay. The experiment is classed as functional, cell-based. A digest of the protocol:
as §2

Sequence of Polycomb protein EED (Homo sapiens) (O75530 2-441 limits assumed): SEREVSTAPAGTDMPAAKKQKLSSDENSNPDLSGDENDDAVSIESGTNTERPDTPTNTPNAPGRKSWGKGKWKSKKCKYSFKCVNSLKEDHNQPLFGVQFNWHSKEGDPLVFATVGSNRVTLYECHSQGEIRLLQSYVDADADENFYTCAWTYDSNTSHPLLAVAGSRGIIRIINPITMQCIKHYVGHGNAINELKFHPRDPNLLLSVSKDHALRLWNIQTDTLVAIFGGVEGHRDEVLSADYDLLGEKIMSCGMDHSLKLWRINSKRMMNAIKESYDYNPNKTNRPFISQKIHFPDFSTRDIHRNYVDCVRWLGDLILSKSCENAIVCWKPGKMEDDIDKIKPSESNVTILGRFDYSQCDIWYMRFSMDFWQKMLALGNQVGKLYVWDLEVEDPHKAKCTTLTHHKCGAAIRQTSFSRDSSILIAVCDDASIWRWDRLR
Sequence of Polycomb protein EED (Homo sapiens), O75530 [L315D] (O75530 whole entry L315D): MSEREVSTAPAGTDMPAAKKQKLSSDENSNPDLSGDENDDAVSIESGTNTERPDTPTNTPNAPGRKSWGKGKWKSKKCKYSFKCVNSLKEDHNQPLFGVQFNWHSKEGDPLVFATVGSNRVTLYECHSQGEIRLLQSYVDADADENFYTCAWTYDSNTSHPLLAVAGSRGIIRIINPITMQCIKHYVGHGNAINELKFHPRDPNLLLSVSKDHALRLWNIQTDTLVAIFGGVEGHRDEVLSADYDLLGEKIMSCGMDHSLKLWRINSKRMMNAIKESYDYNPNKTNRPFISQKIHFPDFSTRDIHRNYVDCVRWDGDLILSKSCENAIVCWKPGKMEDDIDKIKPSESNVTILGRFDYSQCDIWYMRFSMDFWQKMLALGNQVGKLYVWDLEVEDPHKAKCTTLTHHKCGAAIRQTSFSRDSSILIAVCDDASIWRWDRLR
Sequence of Polycomb protein EED (Homo sapiens), O75530 [F356Y] (O75530 whole entry F356Y): as the sequence (O75530 whole entry L315D) above, with D315L, F356Y counted along it
Sequence of Polycomb protein EED (Homo sapiens), O75530 [L353A] (O75530 whole entry L353A): as the sequence (O75530 whole entry L315D) above, with D315L, L353A counted along it
Sequence of Polycomb protein EED (Homo sapiens), O75530 [V112E] (O75530 whole entry V112E): as the sequence (O75530 whole entry L315D) above, with V112E, D315L counted along it
Sequence of Polycomb protein EED (Homo sapiens), O75530 [L246E] (O75530 whole entry L246E): as the sequence (O75530 whole entry L315D) above, with L246E, D315L counted along it
Sequence of Polycomb protein EED (Homo sapiens), O75530 [L123E] (O75530 whole entry L123E): as the sequence (O75530 whole entry L315D) above, with L123E, D315L counted along it

In the case of `Cc1cc(C)c(CNC(=O)c2cc(-c3ccc(CN4CCOCC4)cc3)cc3c2cnn3C2CCCC2)c(=O)[nH]1`, the result in experiment [1], in [2], in [3], in experiment [4], in experiment [5] and in experiment [6] was inactive.
As to `COc1cccc2c1C(=O)c1c(O)c3c(c(O)c1C2=O)C[C@@](O)(C(=O)CO)C[C@@H]3O[C@H]1C[C@H](N)[C@H](O)[C@H](C)O1`, the result in experiment [7], in [8], in experiment [9], in experiment [10], in experiment [11] and in experiment [12] was inactive.
As to `COc1ccc(CCN2CCC(Nc3nc4ccccc4n3Cc3ccc(F)cc3)CC2)cc1`, the outcome in [13], in experiment [14], in experiment [15], in [16], in experiment [17] and in experiment [19] was Active. The outcome in experiment [20], in experiment [23], in [24], in [25], in experiment [26] and in experiment [27] was Active. For the same compound, the result in [29], in experiment [32], in experiment [33], in experiment [34], in [40] and in [41] was Active. Further, the outcome in [42], in [43] and in experiment [45] was Active. The Tm is 38.2 °C in experiment [18]; 38.2 °C in experiment [21]; 38.2 °C in experiment [30]; 38.1 °C in experiment [31]; 38.2 °C in [35]; 38.1 °C in experiment [38]. The ΔTm in experiment [22] is 4.08 °C; in experiment [28], 2 °C; in experiment [37], 1.64 °C; in experiment [39], 4.29 °C; in experiment [44], 3.44 °C. In experiment [36], the outcome was inactive.

A word on the ΔTm: it is the change in melting temperature against a reference sample.
